Measurements taken from ChEMBL document CHEMBL1152304, “Alteration of the bis-tetrahydrofuran core stereochemistries in asimicin can affect the cytotoxicity” (J Med Chem, 2008).

Tests used:
L1210 [1] = assay: Cytotoxicity against mouse L1210 cells at 3 ug by disk diffusion assay; type: functional
Method in brief: (§1)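 15 µL of sample dried overnight on 6.5 mm filter disk. Disk placed near edge of 60 mm dish of cells plated in soft agar, incubated 7-10 days. Zone of inhibition measured from disk edge to start of normal-sized colony formation, disk diameter taken as 200 units. Overly toxic samples diluted 1:4 or 1:10 and retested.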

MC-38 [2] = assay: Cytotoxicity against mouse Colon 38 cells at 3 ug by disk diffusion assay; type: functional; method in brief: as §1
[3] = Cytotoxicity against human H125M cells at 30 ug by disk diffusion assay; type: functional; method in brief: as §1
MC-38 [4] = assay: Cytotoxicity against mouse Colon 38 cells at 30 ug by disk diffusion assay; type: functional; method in brief: as §1
L1210 [5] = assay: Cytotoxicity against mouse L1210 cells at 30 ug by disk diffusion assay; type: functional; method in brief: as §1
HCT-116 [6] = assay: Cytotoxicity against human HCT116 cells at 30 ug by disk diffusion assay; type: functional; method in brief: as §1
[7] = Cytotoxicity against human CFU-GM cells at 3 ug by disk diffusion assay; type: functional; method in brief: as §1
CCRF-CEM [8] = assay: Cytotoxicity against human CEM cells at 30 ug by disk diffusion assay; type: functional; method in brief: as §1
[9] = Cytotoxicity against human CFU-GM cells at 30 ug by disk diffusion assay; type: functional; method in brief: as §1
MC-38 [10] = assay: Cytotoxicity against mouse Colon 38 cells at 0.3 ug by disk diffusion assay; type: functional; method in brief: as §1
L1210 [11] = assay: Cytotoxicity against mouse L1210 cells at 0.3 ug by disk diffusion assay; type: functional; method in brief: as §1
[12] = Cytotoxicity against human CFU-GM cells at 0.3 ug by disk diffusion assay; type: functional; method in brief: as §1
MC-38 [13] = assay: Cytotoxicity against mouse Colon 38 cells at 0.94 ug by disk diffusion assay; type: functional; method in brief: as §1
MC-38 [14] = assay: Cytotoxicity against mouse Colon 38 cells at 15 ug by disk diffusion assay; type: functional; method in brief: as §1
[15] = Cytotoxicity against human CFU-GM cells at 3.75 ug by disk diffusion assay; type: functional; method in brief: as §1
MC-38 [16] = assay: Cytotoxicity against mouse Colon 38 cells at 3.75 ug by disk diffusion assay; type: functional; method in brief: as §1
HCT-116 [17] = assay: Cytotoxicity against human HCT116 cells at 15 ug by disk diffusion assay; type: functional; method in brief: as §1
[18] = Cytotoxicity against human CFU-GM cells at 60 ug by disk diffusion assay; type: functional; method in brief: as §1
MC-38 [19] = assay: Cytotoxicity against mouse Colon 38 cells at 60 ug by disk diffusion assay; type: functional; method in brief: as §1
L1210 [20] = assay: Cytotoxicity against mouse L1210 cells at 15 ug by disk diffusion assay; type: functional; method in brief: as §1
L1210 [21] = assay: Cytotoxicity against mouse L1210 cells at 60 ug by disk diffusion assay; type: functional; method in brief: as §1
L1210 [22] = assay: Cytotoxicity against mouse L1210 cells at 3.75 ug by disk diffusion assay; type: functional; method in brief: as §1
[23] = Cytotoxicity against human CFU-GM cells at 15 ug by disk diffusion assay; type: functional; method in brief: as §1
[24] = Cytotoxicity against human CFU-GM cells at 0.94 ug by disk diffusion assay; type: functional; method in brief: as §1
[25] = Cytotoxicity against human H125M cells at 15 ug by disk diffusion assay; type: functional; method in brief: as §1
L1210 [26] = assay: Cytotoxicity against mouse L1210 cells at 0.94 ug by disk diffusion assay; type: functional; method in brief: as §1
CCRF-CEM [27] = assay: Cytotoxicity against human CEM cells at 15 ug by disk diffusion assay; type: functional; method in brief: as §1
HCT-116 [28] = assay: Cytotoxicity against human HCT116 cells; type: functional, cell-based
[29] = Inhibition of bovine heart mitochondrial complex1 activity; design: species or system Bos taurus
Method in brief: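 Bovine heart submitochondrial particles, 15 µg/mL, in 0.25 M sucrose, 1 mM MgCl2, 50 mM phosphate pH 7.5. Inhibitor added at various concentrations and equilibrated 5 min. Reaction started with 150 µM NADH and followed spectrophotometrically at 340 nm. IC50 derived.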

[30] = Cytotoxicity against human H125M cells at 60 ug by disk diffusion assay; type: functional; method in brief: as §1

Structure (SMILES)	inhibition zone (IZ) (MC-38 [13])	inhibition zone (IZ) (MC-38 [14])	inhibition zone (IZ) [15]	inhibition zone (IZ) (MC-38 [16])	inhibition zone (IZ) (HCT-116 [17])	inhibition zone (IZ) [18]	inhibition zone (IZ) (MC-38 [19])	inhibition zone (IZ) (L1210 [20])	inhibition zone (IZ) (L1210 [21])	inhibition zone (IZ) (L1210 [22])	inhibition zone (IZ) [23]	inhibition zone (IZ) [24]	inhibition zone (IZ) [25]	inhibition zone (IZ) (L1210 [26])	inhibition zone (IZ) (CCRF-CEM [27])	IC50 (HCT-116 [28])	IC50 [29]	other results
C[C@H]1C=C(C[C@H](O)CCCCCCCCCC[C@@H](O)[C@H]2CC[C@H]([C@H]3CC[C@H]([C@H](O)CCCCCCCCCCO)O3)O2)C(=O)O1																		inhibition zone (IZ) (L1210 [1]): 100 Zone units; inhibition zone (IZ) (MC-38 [2]): 600 Zone units; inhibition zone (IZ) [3]: 500 Zone units; inhibition zone (IZ) (MC-38 [4]): 800 Zone units; inhibition zone (IZ) (L1210 [5]): 200 Zone units; inhibition zone (IZ) (HCT-116 [6]): 600 Zone units; inhibition zone (IZ) [7]: 550 Zone units; inhibition zone (IZ) (CCRF-CEM [8]): 150 Zone units; inhibition zone (IZ) [9]: 650 Zone units; inhibition zone (IZ) (MC-38 [10]): 450 Zone units; inhibition zone (IZ) (L1210 [11]): 50 Zone units; inhibition zone (IZ) [12]: 450 Zone units
CCCCCCC[C@H](O)CC[C@H](O)[C@H]1CC[C@H]([C@H]2CC[C@H]([C@H](O)CCCCCCCCCC[C@@H](O)CC3=C[C@H](C)OC3=O)O2)O1	600 Zone units	950 Zone units	550 Zone units	750 Zone units	600 Zone units	700 Zone units	900 Zone units	250 Zone units	700 Zone units	350 Zone units	400 Zone units	500 Zone units	100 Zone units	150 Zone units	0 Zone units			
CCCCCCCCCC[C@H](O)[C@H]1CC[C@@H]([C@@H]2CC[C@H]([C@H](O)CCCCCCCCCC[C@@H](O)CC3=C[C@H](C)OC3=O)O2)O1 [rolliniastatin-1]	700 Zone units	1000 Zone units	400 Zone units	800 Zone units	600 Zone units	750 Zone units	900 Zone units	200 Zone units	600 Zone units	250 Zone units	350 Zone units	400 Zone units	600 Zone units	100 Zone units	0 Zone units	0.22 nM	3 nM	
CCCCCCCCCC[C@H](O)[C@H]1CC[C@@H]([C@@H]2CC[C@H]([C@@H](O)CCCCCCCCCC[C@@H](O)CC3=C[C@H](C)OC3=O)O2)O1	700 Zone units	900 Zone units	600 Zone units	800 Zone units	550 Zone units	700 Zone units	800 Zone units	200 Zone units	650 Zone units	250 Zone units	250 Zone units	550 Zone units	400 Zone units	100 Zone units	0 Zone units	0.69 nM	5 nM	
CCCCCCCCCC[C@@H](O)[C@@H]1CC[C@@H]([C@@H]2CC[C@@H]([C@H](O)CCCCCCCCCC(O)CC3=CC(C)OC3=O)O2)O1 (stereo partly specified) [BULLATACIN]	650 Zone units	850 Zone units	450 Zone units	800 Zone units	650 Zone units	700 Zone units	1000 Zone units	200 Zone units	550 Zone units	250 Zone units	550 Zone units	450 Zone units		150 Zone units	100 Zone units	1.4 nM	2.5 nM	inhibition zone (IZ) [30]: 400 Zone units
CCCCCCCCCC[C@@H](O)[C@@H]1CC[C@@H]([C@@H]2CC[C@H]([C@H](O)CCCCCCCCCC[C@@H](O)CC3=C[C@H](C)OC3=O)O2)O1																	3 nM	inhibition zone (IZ) (L1210 [1]): 150 Zone units; inhibition zone (IZ) (MC-38 [2]): 750 Zone units; inhibition zone (IZ) [3]: 600 Zone units; inhibition zone (IZ) (MC-38 [4]): 750 Zone units; inhibition zone (IZ) (L1210 [5]): 250 Zone units; inhibition zone (IZ) (HCT-116 [6]): 600 Zone units; inhibition zone (IZ) [7]: 550 Zone units; inhibition zone (IZ) (CCRF-CEM [8]): 200 Zone units; inhibition zone (IZ) [9]: 650 Zone units; inhibition zone (IZ) (MC-38 [10]): 500 Zone units; inhibition zone (IZ) (L1210 [11]): 50 Zone units; inhibition zone (IZ) [12]: 500 Zone units
CCCCCCC[C@H](O)CC[C@H](O)[C@H]1CC[C@H]([C@H]2CC[C@H]([C@@H](O)CCCCCCCCCC[C@@H](O)CC3=C[C@H](C)OC3=O)O2)O1	750 Zone units	900 Zone units	450 Zone units	850 Zone units	600 Zone units	750 Zone units	>1000 Zone units	300 Zone units	600 Zone units	400 Zone units	300 Zone units	450 Zone units	550 Zone units	100 Zone units	150 Zone units			
CCCCCCCCCC[C@@H](O)[C@H]1CC[C@@H]([C@H]2CC[C@H]([C@H](O)CCC[C@H](O)CCCCCCCC3=C[C@H](C)OC3=O)O2)O1 [TRILOBIN]	600 Zone units	800 Zone units	500 Zone units	800 Zone units	450 Zone units	550 Zone units	950 Zone units	200 Zone units	850 Zone units	200 Zone units	350 Zone units	400 Zone units	350 Zone units	100 Zone units	100 Zone units			
CCCCCCCCCC[C@H](O)[C@H]1CC[C@H]([C@H]2CC[C@H]([C@@H](O)CCCCCCCCCC[C@@H](O)CC3=C[C@H](C)OC3=O)O2)O1	700 Zone units	800 Zone units		800 Zone units	600 Zone units		800 Zone units	150 Zone units	800 Zone units	400 Zone units			450 Zone units	100 Zone units	150 Zone units	0.45 nM	9 nM	
CCCCCCCCCC[C@@H](O)[C@H]1CC[C@@H]([C@@H]2CC[C@H]([C@H](O)CCCCCCCCCC[C@@H](O)CC3=C[C@H](C)OC3=O)O2)O1	550 Zone units	800 Zone units	500 Zone units	750 Zone units	500 Zone units	650 Zone units	800 Zone units	100 Zone units	450 Zone units	150 Zone units	300 Zone units	450 Zone units	350 Zone units	150 Zone units	0 Zone units	18 nM	7.5 nM	
